In ChEMBL document CHEMBL2440047, “Design, synthesis, and structure-activity relationships of azolylmethylpyrroloquinolines as nonsteroidal aromatase inhibitors” (J Med Chem, 2013):
Calls of active or inactive are those of the source. The rule behind the calls is not given here.

Key:
[1] = system: MCF7; assay: Cell cycle arrest in estrogen-sensitive human MCF7 cells assessed as decrease of accumulation at S phase at 6 to 50 uM after 24 hrs using propidium iodide staining by flow cytometry; format: functional, cell-based
[2] = system: HeLa; assay: Cell cycle arrest in non-estrogen-sensitive human HeLa cells at 6 to 50 uM after 24 hrs using propidium iodide staining by flow cytometry; format: functional, cell-based
[3] = molecular target: T1, Steroid 17-alpha-hydroxylase/17,20 lyase (Homo sapiens, UniProt P05093); assay: Inhibition of human CYP17 expressed in Escherichia coli using progesterone as substrate NADPH as cofactor
T1 sequence (P05093 whole entry): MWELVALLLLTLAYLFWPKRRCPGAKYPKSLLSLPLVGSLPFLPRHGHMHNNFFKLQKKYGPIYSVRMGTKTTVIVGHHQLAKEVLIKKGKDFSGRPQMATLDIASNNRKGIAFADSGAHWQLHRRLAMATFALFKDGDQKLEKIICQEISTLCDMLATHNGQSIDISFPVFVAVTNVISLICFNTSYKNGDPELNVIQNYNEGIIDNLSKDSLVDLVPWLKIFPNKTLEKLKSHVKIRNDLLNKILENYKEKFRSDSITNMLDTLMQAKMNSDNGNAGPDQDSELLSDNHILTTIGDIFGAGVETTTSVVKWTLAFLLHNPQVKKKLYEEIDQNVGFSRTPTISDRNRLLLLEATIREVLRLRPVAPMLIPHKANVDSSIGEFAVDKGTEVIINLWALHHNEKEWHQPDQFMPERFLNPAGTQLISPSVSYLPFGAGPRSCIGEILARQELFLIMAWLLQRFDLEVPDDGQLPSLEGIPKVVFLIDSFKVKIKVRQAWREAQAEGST
Procedure, shortened: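 Cell-free assay using the 50000g sediment of E. coli coexpressing human CYP17 and cytochrome P450 reductase, with progesterone substrate and NADPH cofactor. IC50 given as mean ± SEM of three independent experiments run in duplicate.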

[4] = system: MCF7; assay: Cell cycle arrest in estrogen-sensitive human MCF7 cells assessed as increase of accumulation at G1 phase after 24 hrs using propidium iodide staining by flow cytometry; format: functional, cell-based
[5] = system: OVCAR-3; assay: Growth inhibition of estrogen-sensitive human OVCAR3 cells after 72 hrs by MTT assay; format: functional; conditions: OVCAR-3, 72 h
Procedure, shortened: (§1)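 Cells were seeded at 8x10^3 per well and left 18 h at 37 °C, 5% CO2, then exposed 72 h to compound at several concentrations from 10 mM DMSO stocks (final DMSO ≤0.25%). Jurkat, RS4;11 and SEM were grown in RPMI-1640; H295R in DMEM-F12 with 2% FBS plus insulin-transferrin-selenium. Viability read by MTT.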

[6] = system: HT-29; assay: Growth inhibition of non-estrogen-sensitive human HT-29 cells after 72 hrs by MTT assay; format: functional; conditions: HT-29, 72 h; procedure, shortened: as §1
[7] = molecular target: T2, Cytochrome P450 11B1, mitochondrial (Homo sapiens, UniProt P15538); assay: Inhibition of human CYP11B1 using [1,2-3H]-11-deoxycorticosterone as substrate
T2 sequence (P15538 whole entry): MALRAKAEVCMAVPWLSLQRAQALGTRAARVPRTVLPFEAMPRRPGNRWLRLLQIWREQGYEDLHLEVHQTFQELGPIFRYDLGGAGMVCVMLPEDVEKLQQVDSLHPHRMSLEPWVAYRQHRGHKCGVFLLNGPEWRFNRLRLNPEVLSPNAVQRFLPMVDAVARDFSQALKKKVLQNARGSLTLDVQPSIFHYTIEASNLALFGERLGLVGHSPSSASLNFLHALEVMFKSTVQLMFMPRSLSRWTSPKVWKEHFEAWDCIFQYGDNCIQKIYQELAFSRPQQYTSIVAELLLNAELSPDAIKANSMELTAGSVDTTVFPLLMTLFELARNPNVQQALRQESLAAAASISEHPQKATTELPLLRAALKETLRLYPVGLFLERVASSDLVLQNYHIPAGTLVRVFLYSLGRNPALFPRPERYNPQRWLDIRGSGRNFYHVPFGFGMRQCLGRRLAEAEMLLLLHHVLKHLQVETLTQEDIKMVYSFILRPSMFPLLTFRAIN
Procedure, shortened: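 Hamster fibroblast V79MZh cells expressing human CYP11B1 were incubated with [1,2-3H]-11-deoxycorticosterone substrate and inhibitor at several concentrations. IC50 given as mean ± SEM of three independent experiments run in duplicate.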

[8] = system: Jurkat; assay: Growth inhibition of non-estrogen-sensitive human Jurkat cells after 72 hrs by MTT assay; format: functional; procedure, shortened: as §1
[9] = molecular target: T3, Aromatase (Homo sapiens, UniProt P11511); assay: Inhibition of aromatase (unknown origin) using 7-methoxy-4-trifluoromethylcoumarin as substrate after 30 mins by fluorimetric analysis
T3 sequence (P11511 whole entry): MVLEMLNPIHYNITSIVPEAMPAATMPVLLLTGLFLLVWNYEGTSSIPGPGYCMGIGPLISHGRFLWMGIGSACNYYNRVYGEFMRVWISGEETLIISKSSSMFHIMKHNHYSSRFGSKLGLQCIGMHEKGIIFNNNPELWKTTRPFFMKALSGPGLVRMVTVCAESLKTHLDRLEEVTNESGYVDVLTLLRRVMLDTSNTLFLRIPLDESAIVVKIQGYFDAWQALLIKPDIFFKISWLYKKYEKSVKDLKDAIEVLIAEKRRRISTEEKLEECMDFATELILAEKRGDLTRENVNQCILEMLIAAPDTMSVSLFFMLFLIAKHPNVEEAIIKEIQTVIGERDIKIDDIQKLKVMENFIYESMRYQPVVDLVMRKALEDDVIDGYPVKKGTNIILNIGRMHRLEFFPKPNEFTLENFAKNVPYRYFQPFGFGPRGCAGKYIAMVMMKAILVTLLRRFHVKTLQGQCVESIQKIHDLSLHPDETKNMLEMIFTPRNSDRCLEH
Procedure, shortened: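 Recombinant CYP19 from a high-throughput screening kit, with 7-methoxy-4-trifluoromethylcoumarin as substrate. Enzyme/substrate mix was then added for 30 min at 37 °C before stop reagent. Fluorescence read at λex 410 / λem 530 nm. IC50 given as mean ± SEM of three independent experiments run in duplicate.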

[10] = molecular target: T3, Aromatase; assay: Activation of aromatase in human H295R cells using [1beta-3H(N)]-androst-4-ene-3,17-dione as substrate at 0.1 uM after 24 hrs by tritiated water release assay
[11] = system: MCF7; assay: Growth inhibition of estrogen-sensitive human MCF7 cells after 72 hrs by MTT assay; format: functional; conditions: MCF7, 72 h; procedure, shortened: as §1
[12] = system: IGROV-1; assay: Growth inhibition of estrogen-sensitive human IGROV1 cells after 72 hrs by MTT assay; format: functional; conditions: IGROV-1, 72 h; procedure, shortened: as §1
[13] = system: HeLa; assay: Growth inhibition of non-estrogen-sensitive human HeLa cells after 72 hrs by MTT assay; format: functional; procedure, shortened: as §1
[14] = Growth inhibition of non-estrogen-sensitive human RS4:11 cells after 72 hrs by MTT assay; format: functional; conditions: RS4-11, 72 h; procedure, shortened: as §1
[15] = Growth inhibition of non-estrogen-sensitive human SEM cells after 72 hrs by MTT assay; format: functional; procedure, shortened: as §1
[16] = system: NCI-H295R; assay: Growth inhibition of estrogen-sensitive human NCI-H295R cells after 72 hrs by MTT assay; format: functional; procedure, shortened: as §1
[17] = molecular target: T3, Aromatase; assay: Inhibition of CYP19 in human H295R cells using [1beta-3H(N)]-androst-4-ene-3,17-dione at 10 uM after 24 hrs by tritiated water release assay; format: cell-based
Procedure, shortened: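 Cells were then incubated 2 h with 0.5 µM [1β-3H(N)]-androst-4-ene-3,17-dione. Read-out is tritiated water release, expressed as % of untreated cells. Means ± SEM of two independent experiments, each in triplicate.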

[18] = molecular target: T3, Aromatase; assay: Inhibition of aromatase (unknown origin) using 7-methoxy-4-trifluoromethylcoumarin as substrate at 10 uM after 30 mins by fluorimetric analysis; conditions: 0.5 h
[19] = molecular target: T3, Aromatase; assay: Inhibition of aromatase in human H295R cells using [1beta-3H(N)]-androst-4-ene-3,17-dione as substrate assessed as residual activity at 1 uM after 24 hrs by tritiated water release assay

Row | IC50 [3] [µM] | GI50 [5] [µM] | GI50 [6] [µM] | IC50 [7] [µM] | GI50 [8] [µM] | IC50 [9] [µM] | Activity [10] | GI50 [11] [µM] | GI50 [13] [µM] | GI50 [16] [µM] | inhibition (INH) [17] | inhibition (INH) [18] | activity at 1 µM [19] [%] | Structure (SMILES) | Activity [1] | Activity [2] | Activity [4] | GI50 [12] [µM] | GI50 [14] [µM] | GI50 [15] [µM]
1 | 0.919 | 16.9 | 13.5 | 0.23 | 27 | 0.0114 | Active | 23.3 | 21.2 | 36.5 | Not Active |  |  | c1ccc(-c2cc(Cn3ccnc3)c3ccc4[nH]ccc4c3n2)cc1 | Active | inactive | Dose-dependent effect | 23.6 | 29.6 | 17
2 |  |  |  |  |  | 4.15 |  | 5.7 |  |  | Not Active |  |  | Cc1cc(CO)c2ccc3[nH]ccc3c2n1 |  |  |  |  |  | 16.2
3 | 0.48 | 17.5 | 6.5 | 0.25 | 16.7 | 0.0053 | Active | 3.8 | 19.5 | 19 |  | Active |  | CCn1ccc2c3nc(-c4ccccc4)cc(Cn4ccnc4)c3ccc21 |  |  |  | 18.9 | 19.2 | 31.2
4 |  |  | 17.2 |  |  | > 10 |  |  |  |  | Active |  |  | CCOC(=O)c1cc(-c2ccccc2)nc2c1ccc1[nH]ccc12 |  |  |  |  |  | 
5 |  |  |  |  |  | > 10 |  |  |  |  | Not Active |  |  | CCOC(=O)c1cc(C)nc2c1ccc1[nH]ccc12 |  |  |  |  |  | 
6 | > 5 | 50.6 | > 100 | > 5 | 39.5 | > 10 | Active | > 100 | > 100 | > 100 | Not Active |  |  | COc1ccc(-c2cc(Cn3cncn3)c3ccc4[nH]ccc4c3n2)cc1 |  |  |  | 82 | 43.8 | 28.4
7 |  |  |  |  |  | > 10 |  |  |  |  | Not Active |  |  | CCOC(=O)c1cc(-c2ccccc2)nc2ccc3c(ccn3CC)c12 |  |  |  |  |  | 
8 |  |  | 4.3 |  |  | > 10 |  | 18.5 |  |  | Not Active |  |  | CCOC(=O)c1cc(-c2ccccc2)nc2c1ccc1c2ccn1CC |  |  |  |  |  | 13
9 |  |  |  |  |  | > 10 |  |  |  |  | Not Active |  | 10.6 | COc1ccc(-c2cc(C(=O)O)c3ccc4[nH]ccc4c3n2)cc1 |  |  |  |  |  | 
